Source: PubChem BioAssay (several laboratories)
GPR7 antag: blocks human GPR7 receptor signaling; GPR7-expressing cells, fluorescence antagonist assay; 290,000 tested, 1.1% active; P48145; inhibition, % at 4.4 µM; in the data active = inhibition above about 16%, passing the limit was not always enough;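 note: cells stimulated with the agonist NPW; 0% = agonist with vehicle and 100% = vehicle without agonist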
Target sequence (P48145 whole entry, looked up): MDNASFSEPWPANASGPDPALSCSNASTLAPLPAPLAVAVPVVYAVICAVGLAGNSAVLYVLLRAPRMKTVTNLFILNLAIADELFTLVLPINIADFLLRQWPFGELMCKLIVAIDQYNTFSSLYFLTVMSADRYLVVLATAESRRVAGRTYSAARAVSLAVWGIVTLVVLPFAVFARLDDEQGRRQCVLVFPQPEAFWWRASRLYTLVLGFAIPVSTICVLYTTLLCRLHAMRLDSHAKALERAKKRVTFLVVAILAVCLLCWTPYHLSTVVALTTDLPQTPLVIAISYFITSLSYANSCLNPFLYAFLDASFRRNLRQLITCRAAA
CHO parental Ca: counter-screen for OX1R antagonists: effect in parental CHO cells | parental CHO-K1, ATP-induced calcium, Fluo-8 fluorescence | inhibition, % at 5.6 µM | 330,000 tested, 0.63% active;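 active = inhibition above that plate's mean sample inhibition plus 3 SD, cut at about 26% in these data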;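 note: 0% = ATP-challenged DMSO wells and 100% = DMSO wells without ATP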
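Measured by: calcium-sensitive Fluo-8 fluorescence / Test system: CHO parental line / Controls: ATP-challenged DMSO wells low, unchallenged DMSO wells high / Measure: % inhibition / Compound: single nominal dose of 5.6 µM per compound / Replicates: single well per compound, no replicates / Reagent: ATP as calcium-mobilizing challenge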
OX1R antag-1: human HCRTR1 antagonism; inhibition, % at 5 µM; 330,000 tested, 0.43% active; CHO/OX1R cells, Fluo-8 calcium fluorescence, orexin A;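 active = inhibition above its plate's threshold, mean inhibition of all tested compounds on the plate plus 3 SD, cut at about 37% in these data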;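 note: 0% = orexin A challenge wells and 100% = SB-334867-A antagonist wells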
MPTP block: blocks calcium-induced mitochondrial swelling; isolated mouse mitochondria, Ca2+ swelling absorbance, 30 min; 360,000 tested, 1.4% active; inhibition, % at 10 µM; AID 602449;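 active = inhibition of 50% or more, scaled per plate between neutral and stimulator controls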;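 note: 0% = DMSO wells given calcium and 100% = 1 mM EGTA wells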
OX1R antag-2: OX1R (human) antagonism. 330,000 tested, 1.8% active. inhibition, % at 6.6 µM. O43613. OX1R-expressing cells, FRET antagonist read-out; in the data active = inhibition mostly above about 38%, no sharp cut-off; inactive = mostly below about 40%;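 note: 0% = agonist challenge alone and 100% = reference antagonist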
MPTP counter: membrane potential counter-screen of mitochondrial pore inhibitors; shares compounds with MPTP block; isolated mitochondria, Rhodamine 123 fluorescence; inhibition, % at 10 µM; 5,000 tested, 78% active; in the data active = inhibition above about 22%;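 note: 0% = DMSO vehicle and 100% = positive control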
MPTP swell DR: MPTP inhibition, dose response swelling confirmation; shares compounds with MPTP block; isolated mitochondria swelling, absorbance; IC50, µM; 780 tested, 58% active; in the data active = IC50 below about 20 µM
MPTP counter DR: active in counter-screen for permeability transition pore inhibitors; shares compounds with MPTP block; isolated mitochondria counterscreen, fluorescence read-out; IC50, µM; 780 tested, 49% active; in the data active = IC50 below about 80 µM
Numbers without * were called inactive; i = inactive; x = no result given. Compounds with a hit are over-represented: about 3.8% of the library has one in this group of screens.

SMILES	GPR7 antag	CHO parental Ca	OX1R antag-1	MPTP block	OX1R antag-2	MPTP counter	others
CCOc1cc(NC(=S)Nc2ccc(Cl)cc2)c(OCC)cc1NC(C)=O	2	-18	-28	73*	48	100*
COc1cc(CNCCc2ccc(S(N)(=O)=O)cc2)ccc1OCc1ccc(Cl)cc1	25	15	10	50*	3	7	MPTP swell DR=3.9*;MPTP counter DR=15*
COc1ccc(NC(=O)Cc2ccc(C)cc2)c([N+](=O)[O-])c1	-11	-10	-11	1	19	x
COC(=O)c1ccc(N2CCC(c3cc(-c4ccc(OC)cc4)n[nH]3)CC2)c([N+](=O)[O-])c1	-5	-1	-13	19	27	x
Cc1nn(-c2ccccc2)c(=S)c2ccccc12	-1	1	-5	0	14	x
CC(C)CCN(C(=S)Nc1cccc(C(F)(F)F)c1)C(C)c1ccccn1 (configuration not stated)	-7	-3	-9	63*	8	74*
CCc1ccc(N2CC(C(=O)N3CCN(c4ccc([N+](=O)[O-])cc4)CC3)CC2=O)cc1 (configuration not stated)	x	x	x	-1	x	x
CCOC(=O)Cc1csc(NC(=O)Nc2ccc(OC(F)(F)F)cc2)n1	7	29*	-1	84*	25	68*
CN(CC(=O)Nc1ccc(Cl)cc1)c1ccc(S(=O)(=O)N2CCCCC2)cc1[N+](=O)[O-]	-9	-8	-9	82*	-2	67*
CCOC(=O)Cc1csc(Nc2ccc(Cl)cc2)n1	-6	-16	-17	0	17	x
CCOc1ccccc1NC(=O)Nc1ccc(Cl)cc1	2	-16	-8	90*	21	90*
COc1ccc(CN2C(=O)CN(S(C)(=O)=O)CC2(C)C(=O)NC(C)C)cc1OC (configuration not stated)	x	x	x	1	x	x
O=C(O)c1cn(-c2ccc(F)cc2)c2cc(N3CCNCC3)c(F)cc2c1=O	x	x	x	-2	x	x
COc1ccc(/C=C2\SC(=S)N(CC(=O)OCC(=O)Nc3ccc(C)cc3Cl)C2=O)cc1	-6	4	-8	0	-6	x
Oc1ccc(/C=N/NC(=S)NCCN2CCOCC2)c(O)c1	-13	-1	-2	0	13	x
Cc1cc(Oc2ccccc2)nc(SCC(=O)Nc2ccc(Cl)c(Cl)c2)n1	1	-5	-34	73*	12	72*
CCCCNC(=O)C1c2ccccc2OCC(=O)N1CCc1ccc(OC)c(OC)c1 (configuration not stated)	x	x	x	-1	x	x
O=C(Nc1ccc(N2CCCC2)c(S(=O)(=O)Nc2cccc(C(F)(F)F)c2)c1)c1cccs1	-14	-27	-2	74*	17	50*
Cn1ncc2c(Nc3ccc(-c4ccccc4)cc3)ncnc21	-3	-21	-7	1	25	x
O=S(=O)(Nc1cc(Cl)ccc1-n1cncn1)c1cc(Br)ccc1Br	x	-2	23	66*	19	93*
Cc1csc(Sc2ccc(C(=O)OCC(=O)Nc3ccc(OC(F)(F)F)cc3)cc2[N+](=O)[O-])n1	-11	-11	-25	8	20	x
O=C(Cc1cccs1)Nc1nnc(Cc2ccccc2)s1	-2	-12	-28	-4	11	x
COc1ccc(NS(=O)(=O)c2ccc3c(c2)Cc2ccccc2-3)cn1	-11	22	0	84*	7	87*
CCCCn1nnnc1C(C1CC1)N1CCN(C/C=C/c2ccccc2)CC1 (configuration not stated)	x	x	x	0	x	x
Cn1nc(C(C)(C)C)cc1C(=O)NCc1cc(F)cc2c1OCOC2	1	23	29	92*	14	84*
CC(C)NC(=O)COC(=O)C1CSC2(c3ccc(Br)cc3)CCC(=O)N12 (configuration not stated)	-3	-8	-12	-3	8	x
Cc1cc(OC(=O)c2c(C)cc(OC(=O)c3c(C)cc(O)cc3O)cc2O)cc(O)c1C(=O)O	x	1	15	72*	32	67*
